Here are results for five molecules from PMC7396963 (Journal of pharmaceutical and biomedical analysis, 2018).

The nature of data set [1]: Glucuronidation kinetics of NBIF in MLM. Particulars: glucuronide formation from NBIF, UDPGA-supplemented MLM. Format: in vitro ADME, mice. In a few lines:
(§1)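 Incubation in 50 mM Tris-HCl (pH 7.4) with 4.0 mM MgCl2, 22 μg/mL alamethicin, 4.4 mM saccharolactone and 3.5 mM UDPGA. Enzyme source is recombinant UGT or pooled liver or intestinal microsomes, as the line states. Test compound 0.16–80 μM, 1 h. Ice-cold acetonitrile stop, centrifugation, UHPLC/Q-TOF-MS semi-quantification of glucuronides. Minus-UDPGA control. Triplicate. Michaelis-Menten or substrate-inhibition model chosen by Eadie-Hofstee plot; CLint = Vmax/Km.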

The nature of data set [2]: Glucuronidation kinetics of NBIF in HIM. The data set is classed as in vitro ADME, human. To be noted: glucuronide formation from NBIF, UDPGA-supplemented HIM. In a few lines: as §1
A further data set has as its target T1, UGT1A1 (Homo sapiens, UniProt P22309).
T1 sequence (P22309 26-533): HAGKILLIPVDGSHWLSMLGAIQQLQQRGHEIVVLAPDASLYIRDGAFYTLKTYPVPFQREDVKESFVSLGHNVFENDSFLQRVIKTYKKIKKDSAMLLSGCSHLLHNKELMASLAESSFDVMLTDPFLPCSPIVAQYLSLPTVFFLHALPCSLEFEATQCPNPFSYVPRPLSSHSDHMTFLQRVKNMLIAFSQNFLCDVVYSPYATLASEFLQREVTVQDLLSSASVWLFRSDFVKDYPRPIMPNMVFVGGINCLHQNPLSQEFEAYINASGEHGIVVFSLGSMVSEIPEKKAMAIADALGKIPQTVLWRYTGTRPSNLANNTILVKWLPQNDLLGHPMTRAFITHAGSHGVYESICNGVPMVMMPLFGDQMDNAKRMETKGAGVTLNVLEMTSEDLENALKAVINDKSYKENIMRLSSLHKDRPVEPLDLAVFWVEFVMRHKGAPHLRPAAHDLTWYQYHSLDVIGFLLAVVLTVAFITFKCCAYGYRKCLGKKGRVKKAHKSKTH
Briefly: Glucuronidation kinetics of NBIF by recombinant UGT1A1. To be noted: glucuronide formation from NBIF. The data set is classed as in vitro ADME. The essentials: as §1

The nature of data set [3]: Glucuronidation kinetics of NBIF in DLM. Format: in vitro ADME, dogs. To be noted: glucuronide formation from NBIF, UDPGA-supplemented DLM. In a few lines: as §1
A further data set has as its target T2, UGT1A9 (Homo sapiens, UniProt O60656).
T2 sequence (O60656 26-530): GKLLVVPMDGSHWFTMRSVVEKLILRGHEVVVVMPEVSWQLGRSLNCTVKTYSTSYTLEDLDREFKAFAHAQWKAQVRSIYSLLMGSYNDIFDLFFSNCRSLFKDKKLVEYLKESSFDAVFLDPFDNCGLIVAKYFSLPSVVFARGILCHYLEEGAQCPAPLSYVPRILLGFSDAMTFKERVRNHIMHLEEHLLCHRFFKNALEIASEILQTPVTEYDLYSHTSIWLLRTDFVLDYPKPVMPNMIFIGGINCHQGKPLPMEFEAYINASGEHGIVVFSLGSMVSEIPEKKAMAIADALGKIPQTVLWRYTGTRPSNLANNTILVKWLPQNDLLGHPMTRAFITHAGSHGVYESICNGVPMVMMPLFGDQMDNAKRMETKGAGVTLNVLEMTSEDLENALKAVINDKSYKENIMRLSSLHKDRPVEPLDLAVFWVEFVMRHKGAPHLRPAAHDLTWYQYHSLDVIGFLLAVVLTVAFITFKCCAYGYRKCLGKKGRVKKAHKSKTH
Kind of data set: Glucuronidation kinetics of NBIF by recombinant UGT1A9. To be noted: for Vmax: glucuronide formation from NBIF, recombinant UGT1A9. The data set is classed as in vitro ADME. In a few lines: as §1

Data set [4] is described as follows: Glucuronidation kinetics of NBIF in MkLM. Format: in vitro ADME, monkeys. Particulars: glucuronide formation from NBIF, UDPGA-supplemented MkLM. The essentials: as §1
Data set [5] in a line: Glucuronidation kinetics of NBIF in HLM. The data set is classed as in vitro ADME, human. The essentials:
as §1

A further data set concerns the target T3, UGT1A8 (Homo sapiens, UniProt Q9HAW9).
T3 sequence (Q9HAW9 26-530): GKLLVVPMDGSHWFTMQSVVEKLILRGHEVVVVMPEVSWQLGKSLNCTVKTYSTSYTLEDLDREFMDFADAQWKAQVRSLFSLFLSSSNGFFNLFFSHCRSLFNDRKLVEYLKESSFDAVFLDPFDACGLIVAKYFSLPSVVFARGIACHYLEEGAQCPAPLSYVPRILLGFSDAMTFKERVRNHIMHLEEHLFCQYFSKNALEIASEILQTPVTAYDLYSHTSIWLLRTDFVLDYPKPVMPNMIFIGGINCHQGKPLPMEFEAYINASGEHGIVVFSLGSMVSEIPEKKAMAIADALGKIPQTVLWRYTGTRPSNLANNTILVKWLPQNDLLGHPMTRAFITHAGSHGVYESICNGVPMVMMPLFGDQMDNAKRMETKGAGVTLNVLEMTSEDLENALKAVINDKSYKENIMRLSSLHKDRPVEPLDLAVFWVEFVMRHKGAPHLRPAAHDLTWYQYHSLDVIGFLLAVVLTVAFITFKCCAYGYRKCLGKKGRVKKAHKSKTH
Kind of data set: Glucuronidation kinetics of NBIF by recombinant UGT1A8. The data set is classed as in vitro ADME. Particulars: glucuronide formation from NBIF. In a few lines:
as §1

The target in another data set is T4, UGT1A7 (Homo sapiens, UniProt Q9HAW7).
T4 sequence (Q9HAW7 26-530): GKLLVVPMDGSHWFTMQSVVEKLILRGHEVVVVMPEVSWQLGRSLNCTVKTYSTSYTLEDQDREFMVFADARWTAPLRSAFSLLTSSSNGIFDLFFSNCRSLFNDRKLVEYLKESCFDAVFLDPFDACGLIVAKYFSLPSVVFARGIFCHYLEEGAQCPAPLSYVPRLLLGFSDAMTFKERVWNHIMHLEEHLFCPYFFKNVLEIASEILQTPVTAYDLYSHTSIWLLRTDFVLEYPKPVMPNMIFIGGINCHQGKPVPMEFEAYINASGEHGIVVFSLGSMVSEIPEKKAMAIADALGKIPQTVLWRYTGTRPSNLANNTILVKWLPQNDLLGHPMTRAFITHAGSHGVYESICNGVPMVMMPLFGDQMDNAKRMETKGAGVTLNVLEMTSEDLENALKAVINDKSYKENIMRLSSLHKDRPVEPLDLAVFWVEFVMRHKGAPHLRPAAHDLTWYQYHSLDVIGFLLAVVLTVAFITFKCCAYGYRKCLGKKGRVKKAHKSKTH
Briefly: Glucuronidation kinetics of NBIF by recombinant UGT1A7. The data set is classed as in vitro ADME. Particulars: glucuronide formation from NBIF. In a few lines:
as §1

Data set [6] can be described thus: Glucuronidation kinetics of NBIF in RLM. The data set is classed as in vitro ADME, rats. Particulars: glucuronide formation from NBIF, UDPGA-supplemented RLM. In a few lines: as §1
Data set [7] is described as follows: Glucuronidation kinetics of NBIF in RaLM. Format: in vitro ADME, rabbits. Particulars: glucuronide formation from NBIF, UDPGA-supplemented RaLM. In a few lines:
as §1

The subject of a further data set is platelet aggregation. To be noted: inhibition of platelet aggregation; cited from earlier work.
Data set [8] is described as follows: Species difference analysis of NBIF metabolism. Particulars: CLint, HLM versus animal liver microsomes. Format: in vitro ADME. In a few lines:
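CLint values (Vmax/Km from model fits) for oxidation and glucuronidation come from pooled human liver microsomes and from monkey, rat, mouse, dog and rabbit liver microsomes. Each was incubated with test compound at 0.16–80 μM, using NADPH-supplemented oxidation or UDPGA/alamethicin glucuronidation conditions. Metabolites were measured by UHPLC/Q-TOF-MS in triplicate.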
On the technique in general: Liver microsomes are vesicles of endoplasmic reticulum, rich in cytochrome P450 enzymes.

For data set [9] the following is noted: inhibitory effect on HLM; cited from earlier work.
In data set [10] the target is human monoamine oxidase-A. Particulars: cited from earlier work.
Data set [11] concerns the target human monoamine oxidase-B. To be noted: cited from earlier work.
The target of another data set is α-glucosidase. Particulars: α-glucosidase inhibitory activities; cited from earlier work.
The next data set has as its target human carboxylesterase 2. To be noted: cited from earlier work.
In data set [12] the test system is UDP-glucuronosyltransferase 1A1 (UGT1A1). To be noted: inhibitory effect on UGT1A1; cited from earlier work.
The conditions of data set [13]: glucuronidation; cited from earlier work.
For data set [14] the following is noted: glucuronidation; cited from earlier work. This is another data set of the same source.
[15] abbreviates: glucuronide formation from NBIF, UDPGA-supplemented HLM.

Molecules are shown by their SMILES. pIC50: −log10 of the molar value. Like-named read-outs stand apart in the source and are kept apart here. Bounds are passed on as bounds.

`CC(C)=CCc1cc(-c2coc3cc(O)ccc3c2=O)ccc1O[C@@H]1O[C@H](C(=O)O)[C@@H](O)[C@H](O)[C@H]1O` [G2, NBIF-4′-O-glucuronide]: the Ki in data set [1] worked out at 31.68 ± 9.16 µM; in [2] it was 33.32 ± 7.95 µM; at UGT1A1, 401.2 ± 135.7 µM; on UGT1A7, 154.5 ± 44.85 µM; in [6], 9.09 ± 1.82 µM. The Vmax in data set [1] was determined as 3878.0 ± 563.1 pmol/min/mg; in data set [2], 8655.0 ± 1021.0 pmol/min/mg; on UGT1A1, 48.33 ± 1.59 pmol/min/mg; in data set [3], 3363.0 ± 85.47 pmol/min/mg; on UGT1A9, 805.9 ± 17.46 pmol/min/mg; in data set [4], 7072.0 ± 228.4 pmol/min/mg. In addition, the Vmax was 919.1 ± 20.23 pmol/min/mg in [5] (setting [15]); 147.0 ± 6.84 pmol/min/mg on UGT1A8; 135.3 ± 4.36 pmol/min/mg on UGT1A7; 826.6 ± 99.48 pmol/min/mg in [6]; 3411.0 ± 155.5 pmol/min/mg in data set [7].

In the case of `CC(C)=CCc1cc(-c2coc3cc(O)ccc3c2=O)ccc1O` [NBIF, Neobavaisoflavone], the pIC50 in the data set on platelet aggregation is 5.60; in data set [9], 5.65; in [10], 4.18; in data set [11], 4.11; at α-glucosidase, 4.56; at human carboxylesterase 2, 5.19. For the same molecule, the negative logarithm of the IC50 (pIC50) in data set [12] is 5.62. For the same molecule, the “species differences in glucuronidation” value in data set [8] was “approximately 2.3 fold”. Further, the “species differences in the phase I metabolism” value in [8] is “approximately 16.1 fold”. Also, the microsomal CLint was 1070 µL/min/mg at UGT1A9 (human, recombinant UGT1A9, pH 7.4); 60 to 949 µL/min/mg in data set [5] (human, human liver microsomes (HLM) and HIM, pH 7.4).

As for `COc1ccc(-c2oc3c(CCC(C)(C)O)c(O)cc(O)c3c(=O)c2O)cc1` [wushanicaritin], the CLint values in [13] was > 160 µL/min/mg.

Regarding `COc1ccc(-c2oc3c(CC=C(C)C)c(O)cc(O)c3c(=O)c2O)cc1` [icaritin], in data set [14], the CLint values result was “more than 270 μL/min/mg”.

`CC(C)=CCc1cc(-c2coc3cc(O[C@@H]4O[C@H](C(=O)O)[C@@H](O)[C@H](O)[C@H]4O)ccc3c2=O)ccc1O` [G1, NBIF-7-O-glucuronide]: the Ki in [1] came to 38.19 ± 10.18 µM; on UGT1A1, 291.1 ± 100.1 µM; in [5] (setting [15]) it was 48.45 ± 13.86 µM; on UGT1A7, 61.82 ± 13.5 µM; in [6], 24.73 ± 4.75 µM. The maximum rate (Vmax) is listed as 3589.0 ± 432.9 pmol/min/mg in [1]; 409.3 ± 18.9 pmol/min/mg in data set [2]; 912.4 ± 49.36 pmol/min/mg on UGT1A1; 1807.0 ± 48.14 pmol/min/mg in [3]; 70.01 ± 1.37 pmol/min/mg on UGT1A9; 4129.0 ± 182.8 pmol/min/mg in data set [4]. Further, the Vmax worked out at 1788.0 ± 203.6 pmol/min/mg in data set [5] (setting [15]); 419.1 ± 18.69 pmol/min/mg at UGT1A8; 11.93 ± 0.55 pmol/min/mg at UGT1A7; 2490.0 ± 249.5 pmol/min/mg in data set [6]; 3006.0 ± 103.8 pmol/min/mg in data set [7].

Broadly, the Ki is the dissociation constant of the complex between target and ligand, obtained from inhibition or displacement. In general, Vmax refers to the rate approached at saturating substrate. As a reminder, the pIC50 is −log10 of the IC50, conventionally taken in molar units. By microsomal CLint is commonly meant the rate of metabolic loss divided by the concentration.
